Measured values published in ChEMBL document CHEMBL3616442, “Unconventional Knoevenagel-type indoles: Synthesis and cell-based studies for the identification of pro-apoptotic agents” (Eur J Med Chem, 2015).

How the values were obtained:
HOP-62 = assay: Growth inhibition of human HOP62 cells after 48 hrs by sulforhodamine B assay; assay type: functional; conditions: HOP-62, 48 h
In short: (§1)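 NCI 60-cell-line screen. Compounds tested at five 10-fold dilutions from 10^-4 to 10^-8 M. Cells exposed for the last 48 h of a 72 h incubation, growth estimated by sulforhodamine B protein assay. GI50 is the concentration giving 50% growth inhibition. Values beyond the tested range are expressed as greater or lesser than the extreme concentration.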

K562 = assay: Growth inhibition of human K562 cells after 48 hrs by sulforhodamine B assay; assay type: functional; conditions: K562, 48 h; in short: as §1
OVCAR-3 = assay: Growth inhibition of human OVCAR3 cells after 48 hrs by sulforhodamine B assay; assay type: functional; conditions: OVCAR-3, 48 h; in short: as §1
[1] = Growth inhibition of human NCI-ADR-RES cells after 48 hrs by sulforhodamine B assay; assay type: functional; in short: as §1
MDA-MB-468 = assay: Growth inhibition of human MDA-MB-468 cells after 48 hrs by sulforhodamine B assay; assay type: functional; conditions: MDA-MB-468, 48 h; in short: as §1
HT-29 = assay: Growth inhibition of human HT-29 cells after 48 hrs by sulforhodamine B assay; assay type: functional; conditions: HT-29, 48 h; in short: as §1
[2] = Growth inhibition of human Hs 578T cells after 48 hrs by sulforhodamine B assay; assay type: functional; in short: as §1
MCF7 = assay: Growth inhibition of human MCF7 cells after 48 hrs by sulforhodamine B assay; assay type: functional; conditions: MCF7, 48 h; in short: as §1
T47D = assay: Growth inhibition of human T47D cells after 48 hrs by sulforhodamine B assay; assay type: functional
SR = assay: Growth inhibition of human SR cells after 48 hrs by sulforhodamine B assay; assay type: functional
HCT-116 = assay: Growth inhibition of human HCT116 cells after 48 hrs by sulforhodamine B assay; assay type: functional; conditions: HCT-116, 48 h; in short: as §1
CAKI-1 = assay: Growth inhibition of human CAKI-1 cells after 48 hrs by sulforhodamine B assay; assay type: functional; conditions: CAKI-1, 48 h; in short: as §1
[3] = Growth inhibition of human SF539 cells after 48 hrs by sulforhodamine B assay; assay type: functional; conditions: SF-539, 48 h
SN12C = assay: Growth inhibition of human SN12C cells after 48 hrs by sulforhodamine B assay; assay type: functional
SK-OV-3 = assay: Growth inhibition of human SKOV3 cells after 48 hrs by sulforhodamine B assay; assay type: functional; conditions: SK-OV-3, 48 h
SK-MEL-5 = assay: Growth inhibition of human SK-MEL-5 cells after 48 hrs by sulforhodamine B assay; assay type: functional; conditions: SK-MEL-5, 48 h
DU-145 = assay: Growth inhibition of human DU145 cells after 48 hrs by sulforhodamine B assay; assay type: functional; conditions: DU-145, 48 h; in short: as §1
[4] = Growth inhibition of human RXF393 cells after 48 hrs by sulforhodamine B assay; assay type: functional; conditions: RXF 393, 48 h
A549 = assay: Growth inhibition of human A549 cells after 48 hrs by sulforhodamine B assay; assay type: functional; conditions: A549, 48 h; in short: as §1
IGROV-1 = assay: Growth inhibition of human IGROV1 cells after 48 hrs by sulforhodamine B assay; assay type: functional; conditions: IGROV-1, 48 h; in short: as §1
SNB-19 = assay: Growth inhibition of human SNB19 cells after 48 hrs by sulforhodamine B assay; assay type: functional; conditions: SNB-19, 48 h
A498 = assay: Growth inhibition of human A498 cells after 48 hrs by sulforhodamine B assay; assay type: functional; conditions: A498, 48 h; in short: as §1
SK-MEL-28 = assay: Growth inhibition of human SK-MEL-28 cells after 48 hrs by sulforhodamine B assay; assay type: functional; conditions: SK-MEL-28, 48 h
[5] = Growth inhibition of human HOP92 cells after 48 hrs by sulforhodamine B assay; assay type: functional; conditions: HOP-92, 48 h; in short: as §1
MT4 = assay: Antiproliferative activity against human MT4 cells after 96 hrs by MTT assay; assay type: functional, cell-based; conditions: MT4, 96 h
In short: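 Exponentially growing MT-4 cells (CD4+ human T-cells carrying integrated HTLV-1 genome), seeded at 1×10^5 cells/mL in RPMI-1640 with 10% FCS and antibiotics. Serial dilutions of compound (DMSO stock 100 mM, diluted in medium), 37 °C, 5% CO₂, 96 h. Viability read by MTT. 50% inhibition versus untreated controls by linear regression. Mean ± SD of three independent determinations.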

786-0 = assay: Growth inhibition of human 786-0 cells after 48 hrs by sulforhodamine B assay; assay type: functional; conditions: 786-0, 48 h; in short: as §1
HCT-15 = assay: Growth inhibition of human HCT15 cells after 48 hrs by sulforhodamine B assay; assay type: functional; conditions: HCT-15, 48 h; in short: as §1
NCI-H23 = assay: Growth inhibition of human NCI-H23 cells after 48 hrs by sulforhodamine B assay; assay type: functional; conditions: NCI-H23, 48 h; in short: as §1
NCI-H322M = assay: Growth inhibition of human NCI-H322M cells after 48 hrs by sulforhodamine B assay; assay type: functional; in short: as §1
M14 = assay: Growth inhibition of human M14 cells after 48 hrs by sulforhodamine B assay; assay type: functional; conditions: M14, 48 h; in short: as §1
PC-3 = assay: Growth inhibition of human PC3 cells after 48 hrs by sulforhodamine B assay; assay type: functional; conditions: PC-3, 48 h
HL-60(TB) = assay: Growth inhibition of human HL-60(TB) cells after 48 hrs by sulforhodamine B assay; assay type: functional; conditions: HL-60, 48 h
In short: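 NCI 60-cell-line screen, HL-60(TB) included. Compound given at five 10-fold dilutions from 10^-4 to 10^-8 M. Cells exposed for the last 48 h of a 72 h incubation. Growth or viability estimated by sulforhodamine B protein assay. GI50 is the concentration giving 50% growth inhibition. Values outside the tested range are reported as greater or less than the highest or lowest concentration.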

MDA-MB-231 = assay: Growth inhibition of human MDA-MB-231 cells after 48 hrs by sulforhodamine B assay; assay type: functional; conditions: MDA-MB-231, 48 h; in short: as §1
SF-268 = assay: Growth inhibition of human SF268 cells after 48 hrs by sulforhodamine B assay; assay type: functional; conditions: SF-268, 48 h
[6] = Growth inhibition of human COLO205 cells after 48 hrs by sulforhodamine B assay; assay type: functional; conditions: COLO 205, 48 h; in short: as §1
U-251 = assay: Growth inhibition of human U251 cells after 48 hrs by sulforhodamine B assay; assay type: functional; conditions: U-251, 48 h
UACC-62 = assay: Growth inhibition of human UACC62 cells after 48 hrs by sulforhodamine B assay; assay type: functional; conditions: UACC-62, 48 h
NCI-H460 = assay: Growth inhibition of human NCI-H460 cells after 48 hrs by sulforhodamine B assay; assay type: functional; conditions: NCI-H460, 48 h; in short: as §1
SK-MEL-2 = assay: Growth inhibition of human SK-MEL-2 cells after 48 hrs by sulforhodamine B assay; assay type: functional; conditions: SK-MEL-2, 48 h
KM12 = assay: Growth inhibition of human KM12 cells after 48 hrs by sulforhodamine B assay; assay type: functional; conditions: KM12, 48 h; in short: as §1
SNB-75 = assay: Growth inhibition of human SNB75 cells after 48 hrs by sulforhodamine B assay; assay type: functional; conditions: SNB-75, 48 h
[7] = Growth inhibition of human SF295 cells after 48 hrs by sulforhodamine B assay; assay type: functional; conditions: SF-295, 48 h
MDA-MB-435 = assay: Growth inhibition of human MDA-MB-435 cells after 48 hrs by sulforhodamine B assay; assay type: functional; conditions: MDA-MB-435, 48 h; in short: as §1
SW-620 = assay: Growth inhibition of human SW620 cells after 48 hrs by sulforhodamine B assay; assay type: functional; conditions: SW-620, 48 h
[8] = Growth inhibition of human RPMI8226 cells after 48 hrs by sulforhodamine B assay; assay type: functional; conditions: RPMI-8226, 48 h
NCI-H226 = assay: Growth inhibition of human NCI-H226 cells after 48 hrs by sulforhodamine B assay; assay type: functional; conditions: NCI-H226, 48 h; in short: as §1
[9] = Growth inhibition of human MOLT4 cells after 48 hrs by sulforhodamine B assay; assay type: functional; conditions: MOLT-4, 48 h; in short: as §1
ACHN = assay: Growth inhibition of human ACHN cells after 48 hrs by sulforhodamine B assay; assay type: functional; in short: as §1
[10] = Growth inhibition of human EKVX cells after 48 hrs by sulforhodamine B assay; assay type: functional; in short: as §1
NCI-H522 = assay: Growth inhibition of human NCI-H522 cells after 48 hrs by sulforhodamine B assay; assay type: functional; conditions: NCI-H522, 48 h; in short: as §1
[11] = Growth inhibition of human LOXIMVI cells after 48 hrs by sulforhodamine B assay; assay type: functional; conditions: LOX IMVI; in short: as §1
OVCAR-4 = assay: Growth inhibition of human OVCAR4 cells after 48 hrs by sulforhodamine B assay; assay type: functional; conditions: OVCAR-4, 48 h; in short: as §1

Q: What does the source list for `COc1ccc(-c2[nH]c3ccc(OC)cc3c2C=C(C#N)C#N)cc1`?
A: GI50 (HOP-62): 3.3 µM; GI50 (K562): 0.345 µM; GI50 (OVCAR-3): 0.424 µM; GI50 [1]: 0.403 µM; GI50 (MDA-MB-468): 0.503 µM; GI50 (HT-29): 0.407 µM; GI50 [2]: 0.513 µM; GI50 (MCF7): 0.385 µM; GI50 (T47D): 2.6 µM; GI50 (SR): 0.152 µM; GI50 (HCT-116): 0.487 µM; GI50 (CAKI-1): 0.392 µM; GI50 [3]: 0.774 µM; GI50 (SN12C): 15.9 µM; GI50 (SK-OV-3): 0.892 µM; GI50 (SK-MEL-5): 0.324 µM; GI50 (DU-145): 0.917 µM; GI50 [4]: 5.5 µM; GI50 (A549): 3.8 µM; GI50 (IGROV-1): 5.8 µM; GI50 (SNB-19): 13.7 µM; GI50 (A498): 0.075 µM; GI50 (SK-MEL-28): 1.7 µM; GI50 [5]: 23 µM; EC50 (MT4): 0.3 µM; GI50 (786-0): 14.3 µM; GI50 (HCT-15): 0.778 µM; GI50 (NCI-H23): 2 µM; GI50 (NCI-H322M): 0.38 µM; GI50 (M14): 0.308 µM; GI50 (PC-3): 0.342 µM; GI50 (HL-60(TB)): 0.363 µM; GI50 (MDA-MB-231): 1.3 µM; GI50 (SF-268): 1.7 µM; GI50 [6]: 0.291 µM; GI50 (U-251): 0.635 µM; GI50 (UACC-62): 0.357 µM; GI50 (NCI-H460): 0.472 µM; GI50 (SK-MEL-2): 5.9 µM; GI50 (KM12): 0.59 µM; GI50 (SNB-75): 0.593 µM; GI50 [7]: 0.306 µM; GI50 (MDA-MB-435): 0.122 µM; GI50 (SW-620): 0.579 µM; GI50 [8]: 5.1 µM; GI50 (NCI-H226): 1.5 µM; GI50 [9]: 0.369 µM

Q: For `O=C(/C(=C\c1c(-c2ccccc2)[nH]c2ccccc12)S(=O)(=O)c1ccccc1)c1ccccc1`, which GI50 (ACHN) is on record?
A: 6.7 µM

Q: And the GI50 (K562)?
A: 6.5 µM

Q: And the GI50 (MDA-MB-468)?
A: 4.2 µM

Q: What about the GI50 [2] of the same molecule?
A: 39.5 µM

Q: And the GI50 (MCF7)?
A: 5 µM

Q: What about the GI50 [10] of the same molecule?
A: 4.6 µM

Q: What about the GI50 (T47D) of the same molecule?
A: 3.4 µM

Q: And the GI50 (SR)?
A: 9.9 µM

Q: And the GI50 (NCI-H522)?
A: 91.8 µM

Q: And the GI50 (HCT-116)?
A: 4.9 µM

Q: What about the GI50 (CAKI-1) of the same molecule?
A: 3.1 µM

Q: What about the GI50 (SK-OV-3) of the same molecule?
A: 7.6 µM

Q: What about the GI50 (SK-MEL-5) of the same molecule?
A: 9 µM

Q: What about the GI50 [4] of the same molecule?
A: 97.1 µM

Q: And the GI50 (A549)?
A: 35 µM

Q: What about the GI50 [5] of the same molecule?
A: 5 µM

Q: What about the GI50 [11] of the same molecule?
A: 74.7 µM

Q: What about the EC50 (MT4) of the same molecule?
A: 3 µM

Q: And the GI50 (OVCAR-4)?
A: 6.6 µM

Q: What about the GI50 (NCI-H23) of the same molecule?
A: 9.6 µM

Q: And the GI50 (M14)?
A: 15.6 µM

Q: What about the GI50 (PC-3) of the same molecule?
A: 5 µM

Q: And the GI50 (HL-60(TB))?
A: 5 µM

Q: And the GI50 [6]?
A: 7.8 µM

Q: What about the GI50 (U-251) of the same molecule?
A: 8.6 µM

Q: And the GI50 (UACC-62)?
A: 9 µM

Q: And the GI50 (NCI-H460)?
A: 5.9 µM

Q: What about the GI50 (KM12) of the same molecule?
A: 5.1 µM

Q: And the GI50 (SNB-75)?
A: 10.1 µM

Q: And the GI50 [7]?
A: 3.5 µM

Q: What about the GI50 (MDA-MB-435) of the same molecule?
A: 3.9 µM

Q: What about the GI50 [8] of the same molecule?
A: 7.6 µM
